As a reminder, the pA2 is a measure of antagonist potency on a negative log scale.

The values that follow come from ChEMBL document CHEMBL3271993, “Synthesis and some pharmacological properties of five analogs of oxytocin having L-homocysteine in position 6” (J Med Chem, 1976).

Starred links: 1 amine or outer side, 2 acyl side, 3 side chain; linkers in the order of their positions; H or OH if unused. Positions of bridges follow the written chain, without caps; N, C: chain ends. Non-standard residues stand in square brackets, D forms with d. Residues, ends and D or L forms follow the SMILES beside them. hCys = N[C@@H](CCS)C(=O)O; X1 = O=C(CCCS[*:2])[*:1]; X2 = O=C(CS[*:2])[*:1]

For one assay, the species on record is Gallus gallus. Kind of assay: Agonist activity at oxytocin receptor in chicken by avian vasodepressor assay. Put shortly: (§1)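 Purified analogs tested against U.S.P. Agonist activity expressed as units per mg, given as mean potency ± standard error.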
Assay [1] has as its target T1, Oxytocin receptor (Rattus norvegicus) (UniProt P70536).
T1 sequence (whole entry): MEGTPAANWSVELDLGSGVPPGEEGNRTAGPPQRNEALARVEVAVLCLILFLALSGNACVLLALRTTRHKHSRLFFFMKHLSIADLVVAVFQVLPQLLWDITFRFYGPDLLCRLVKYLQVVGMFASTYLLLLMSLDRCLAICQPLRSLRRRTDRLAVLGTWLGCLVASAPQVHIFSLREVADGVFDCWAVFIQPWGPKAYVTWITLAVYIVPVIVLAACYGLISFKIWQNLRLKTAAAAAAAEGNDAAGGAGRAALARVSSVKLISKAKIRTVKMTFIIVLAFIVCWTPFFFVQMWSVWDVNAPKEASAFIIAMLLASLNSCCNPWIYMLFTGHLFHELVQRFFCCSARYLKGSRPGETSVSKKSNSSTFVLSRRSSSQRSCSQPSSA
Kind of assay: Agonist activity at oxytocin receptor in rat uterus. It counts as tissue-based. The method in brief: as §1

The next assay addresses T2, Oxytocin receptor (Rattus norvegicus, UniProt P70536).
T2 sequence (P70536 whole entry): T1 sequence (whole entry)
Kind of assay: Antagonist activity at oxytocin receptor in rat uterus assessed as inhibition of synthetic oxytocin-induced response treated 1.5 to 2 mins prior to oxytocin challenge. It counts as tissue-based. Conditions: read-out: pA2 (converted). The method in brief: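 Antagonist injected 1.5-2 min before synthetic oxytocin, giving any agonist response time to finish. Potency given as pA2 (Schild): the negative log of the average molar antagonist concentration that brings the response to 2x agonist units down to that of x units.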

The nature of assay [2]: Antagonist activity at oxytocin receptor in chicken assessed as inhibition of synthetic oxytocin-induced response by avian vasodepressor assay. Also noted: species or system Gallus gallus. The method in brief:
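Inhibitory potency given as pA2 (Schild): the negative log of the average molar antagonist concentration that reduces the response to 2x units of agonist to the level of x units of agonist.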

On to `CC[C@H](C)[C@@H]1NC(=O)[C@H](Cc2ccc(O)cc2)NC(=O)CCSSC[C@H](C(=O)N2CCC[C@H]2C(=O)N[C@@H](CC(C)C)C(=O)NCC(N)=O)NC(=O)[C@H](CC(N)=O)NC(=O)[C@H](CCC(N)=O)NC1=O`, for which the Activity amounted to 975 U/mg in the assay filed under Gallus gallus and 803 U/mg in assay [1].
In the same order, the values of `CC[C@H](C)[C@@H]1NC(=O)[C@H](Cc2ccc(O)cc2)NC(=O)CSSCC[C@@H](C(=O)N2CCC[C@H]2C(=O)N[C@@H](CC(C)C)C(=O)NCC(N)=O)NC(=O)[C@H](CC(N)=O)NC(=O)[C@H](CCC(N)=O)NC1=O` (YIQN[hCys]PLG-NH2; linker N-5 via X2) are 0.3 U/mg and 37 U/mg.
Regarding `CC[C@H](C)[C@@H]1NC(=O)[C@H](Cc2ccc(O)cc2)NC(=O)[C@@H](N)CCSSCC[C@@H](C(=O)N2CCC[C@H]2C(=O)N[C@@H](CC(C)C)C(=O)NCC(N)=O)NC(=O)[C@H](CC(N)=O)NC(=O)[C@H](CCC(N)=O)NC1=O`, the Kb at Oxytocin receptor was 955 nM. Also, the pA2 in assay [2] was 6.48.
Turning to `CC[C@H](C)[C@@H]1NC(=O)[C@H](Cc2ccc(O)cc2)NC(=O)[C@@H](N)CSSCC[C@@H](C(=O)N2CCC[C@H]2C(=O)N[C@@H](CC(C)C)C(=O)NCC(N)=O)NC(=O)[C@H](CC(N)=O)NC(=O)[C@H](CCC(N)=O)NC1=O`, the Activity in the assay listed under Gallus gallus is 0.2 U/mg; in assay [1] it was 12 U/mg.
In the same order, the values of `CC[C@H](C)[C@@H]1NC(=O)[C@H](Cc2ccc(O)cc2)NC(=O)[C@@H](N)CSSC[C@@H](C(=O)N2CCC[C@H]2C(=O)N[C@@H](CC(C)C)C(=O)NCC(N)=O)NC(=O)[C@H](CC(N)=O)NC(=O)[C@H](CCC(N)=O)NC1=O` are 507 U/mg and 546 U/mg.
On to `CC[C@H](C)[C@@H]1NC(=O)[C@H](Cc2ccc(O)cc2)NC(=O)CCSSCC[C@@H](C(=O)N2CCC[C@H]2C(=O)N[C@@H](CC(C)C)C(=O)NCC(N)=O)NC(=O)[C@H](CC(N)=O)NC(=O)[C@H](CCC(N)=O)NC1=O`, for which the Activity in assay [1] stood at 22 U/mg. Moreover, the pA2 in assay [2] amounted to 7.57.
Molecule `CC[C@H](C)[C@@H]1NC(=O)[C@H](Cc2ccc(O)cc2)NC(=O)CCCSSCC[C@@H](C(=O)N2CCC[C@H]2C(=O)N[C@@H](CC(C)C)C(=O)NCC(N)=O)NC(=O)[C@H](CC(N)=O)NC(=O)[C@H](CCC(N)=O)NC1=O` (YIQN[hCys]PLG-NH2; linker N-5 via X1) returned an Activity in assay [1] of 0.3 U/mg. On Oxytocin receptor, the Kb was 182 nM. The pA2 in assay [2] came to 7.34.
